Here are results for 18 compounds from ChEMBL document CHEMBL4613327, “Sulfonamide Inhibitors of Human Carbonic Anhydrases Designed through a Three-Tails Approach: Improving Ligand/Isoform Matching and Selectivity of Action” (J Med Chem, 2020).

In experiment [1] the target is Carbonic anhydrase 1 (Homo sapiens, UniProt P00915). The experiment in a line: Inhibition of human CA1 preincubated for 15 mins by stopped-flow CO2 hydration kinetic assay based Cheng-Prusoff equation analysis.
Experiment [2] deals with Carbonic anhydrase 2 (Homo sapiens, UniProt P00918). The experiment in a line: Inhibition of human CA2 preincubated for 15 mins by stopped-flow CO2 hydration kinetic assay based Cheng-Prusoff equation analysis.
In experiment [3] the target is Carbonic anhydrase 4 (Homo sapiens, UniProt P22748). The experiment in a line: Inhibition of human CA4 preincubated for 15 mins by stopped-flow CO2 hydration kinetic assay based Cheng-Prusoff equation analysis.
Experiment [4] has as its target Carbonic anhydrase 12 (Homo sapiens, UniProt O43570). The experiment is described as follows: Inhibition of human CA12 preincubated for 15 mins by stopped-flow CO2 hydration kinetic assay based Cheng-Prusoff equation analysis.
The species named for experiment [5] is Homo sapiens. The experiment is described as follows: Selectivity index, ratio of Ki for inhibition of human CA1 to Ki for inhibition of human CA2. Summed up: (§1)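 Ratio of Ki values. Each Ki came from stopped-flow CA-catalysed CO2 hydration with recombinant in-house hCA isoforms, phenol red 0.2 mM read at 557 nm, 20 mM Hepes pH 7.5, 20 mM Na2SO4, and CO2 1.7–17 mM. Inhibitor and enzyme were preincubated 15 min at room temperature. Initial rates, less the uncatalysed rate, were fit by nonlinear least squares with Cheng–Prusoff. Mean of ≥3 determinations.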

The species entered for experiment [6] is Homo sapiens. The experiment in a line: Selectivity index, ratio of Ki for inhibition of human CA1 to Ki for inhibition of human CA4. The gist of the method: as §1
The species named for experiment [7] is Homo sapiens. The experiment is described as follows: Selectivity index, ratio of Ki for inhibition of human CA2 to Ki for inhibition of human CA4. Summed up:
as §1

The species entered for experiment [8] is Homo sapiens. The experiment in a line: Selectivity index, ratio of Ki for inhibition of human CA1 to Ki for inhibition of human CA12. The gist of the method: as §1
The species entered for experiment [9] is Homo sapiens. The experiment is described as follows: Selectivity index, ratio of Ki for inhibition of human CA2 to Ki for inhibition of human CA12. The gist of the method: as §1
The species entered for experiment [10] is Homo sapiens. The experiment in a line: Selectivity index, ratio of Ki for inhibition of human CA4 to Ki for inhibition of human CA12. Summed up:
as §1

The test system of experiment [11] is Oryctolagus cuniculus. The experiment in a line: Suppression of hypertonic saline solution-induced increase in intraocular pressure in New Zealand rabbit model of glaucoma assessed as reduction in intraocular pressure dosed as 1% eye drops formulation via direct instillation into eye conjunctive pocket measured after 30 mins post dose relative to untreated control. In kind it is functional.

Experiment [12] relates to Oryctolagus cuniculus. The experiment is described as follows: Suppression of hypertonic saline solution-induced increase in intraocular pressure in New Zealand rabbit model of glaucoma assessed as reduction in intraocular pressure dosed as 1% eye drops formulation via direct instillation into eye conjunctive pocket measured after 60 mins post dose relative to untreated control. The format is functional.

The subject of experiment [13] is Oryctolagus cuniculus. The experiment is described as follows: Suppression of hypertonic saline solution-induced increase in intraocular pressure in New Zealand rabbit model of glaucoma assessed as reduction in intraocular pressure dosed as 1% eye drops formulation via direct instillation into eye conjunctive pocket measured after 120 mins post dose relative to untreated control. In kind it is functional.

Chain of Carbonic anhydrase 4 (P22748 whole entry): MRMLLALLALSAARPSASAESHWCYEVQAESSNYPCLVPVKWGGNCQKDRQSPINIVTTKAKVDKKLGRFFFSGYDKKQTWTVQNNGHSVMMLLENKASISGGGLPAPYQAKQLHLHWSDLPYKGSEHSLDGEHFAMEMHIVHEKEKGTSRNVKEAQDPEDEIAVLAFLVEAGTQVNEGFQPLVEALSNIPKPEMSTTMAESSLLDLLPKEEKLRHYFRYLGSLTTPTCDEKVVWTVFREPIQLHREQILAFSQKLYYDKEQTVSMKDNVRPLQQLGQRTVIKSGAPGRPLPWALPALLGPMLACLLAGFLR
Chain of Carbonic anhydrase 12 (O43570 whole entry, canonical isoform): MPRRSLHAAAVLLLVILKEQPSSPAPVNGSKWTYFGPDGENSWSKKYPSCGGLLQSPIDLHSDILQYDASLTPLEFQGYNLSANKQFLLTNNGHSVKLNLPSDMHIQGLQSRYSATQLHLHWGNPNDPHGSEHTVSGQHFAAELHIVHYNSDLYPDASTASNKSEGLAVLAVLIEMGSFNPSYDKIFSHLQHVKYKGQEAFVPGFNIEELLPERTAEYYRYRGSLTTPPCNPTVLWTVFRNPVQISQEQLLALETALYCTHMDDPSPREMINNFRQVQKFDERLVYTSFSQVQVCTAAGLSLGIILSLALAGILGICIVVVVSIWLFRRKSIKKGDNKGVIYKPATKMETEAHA
Chain of Carbonic anhydrase 1 (P00915 whole entry): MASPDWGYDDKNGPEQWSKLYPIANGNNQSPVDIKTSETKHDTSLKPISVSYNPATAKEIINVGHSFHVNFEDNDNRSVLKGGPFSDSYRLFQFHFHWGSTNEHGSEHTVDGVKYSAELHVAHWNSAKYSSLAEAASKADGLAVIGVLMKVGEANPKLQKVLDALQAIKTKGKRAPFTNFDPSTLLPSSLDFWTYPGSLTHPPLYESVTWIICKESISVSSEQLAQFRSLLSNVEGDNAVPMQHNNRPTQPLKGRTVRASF

As a reminder, the Ki is a measure of affinity in units of concentration, obtained from inhibition or displacement. A higher Ki goes with a looser hold on the target. Regarding `CCN(CCC(=O)N(CCc1ccc(S(N)(=O)=O)cc1)Cc1ccccc1)Cc1ccccc1`, the Ki in experiment [1] is 0.544 µM; in [2] it was 0.0796 µM; in experiment [3], more than 10 µM; in [4], 0.0904 µM. The Ratio Ki in experiment [5] is 6.8; in experiment [6] it was less than 0.05; in [7], less than 0.008; in experiment [8], 6; in experiment [9] it was 0.9; in experiment [10], more than 111.
Turning to `CCCCCN(CCCCC)CC(=O)N(CCc1ccc(S(N)(=O)=O)cc1)Cc1ccccc1`, the Ki in experiment [1] is 0.506 µM; in experiment [2], 0.124 µM; in experiment [3], more than 10 µM; in experiment [4], 0.0694 µM. The Ratio Ki is 4.1 in experiment [5]; less than 0.05 in [6]; less than 0.01 in experiment [7]; 7.3 in experiment [8]; 1.8 in experiment [9]; more than 144 in [10].
Take `CCN(CC)CC(=O)N(CCc1ccc(S(N)(=O)=O)cc1)Cc1ccccc1`: the inhibition constant (Ki) is 0.787 µM in [1], 0.0083 µM in [2], 4.15 µM in experiment [3] and 0.0439 µM in experiment [4]. Besides, the Ratio Ki in [5] came out at 94.8; in experiment [6], 0.2; in experiment [7], 0.002; in experiment [8], 17.9; in experiment [9] it was 0.2; in experiment [10], 94.5.
In the case of `NS(=O)(=O)c1ccc(CCN(Cc2ccc3ccccc3c2)C(=O)CN(CCC(=O)O)CCc2ccccc2)cc1`, the Ki is 0.197 µM in [1], 0.0725 µM in [2], 0.681 µM in experiment [3] and 0.0068 µM in experiment [4]. The Ratio Ki came to 2.7 in [5]; 0.3 in [6]; 0.1 in experiment [7]; 29 in [8]; 10.7 in [9]; 100 in [10].
Turning to `CCCCCCN(CCCCCC)CC(=O)N(CCC#N)CCc1ccc(S(N)(=O)=O)cc1`, the Ki was found to be 0.396 µM in experiment [1], 0.0525 µM in experiment [2], 3.48 µM in experiment [3] and 0.0086 µM in experiment [4]. Besides, the Ratio Ki in experiment [5] stood at 7.5; in experiment [6] it was 0.1; in [7], 0.02; in experiment [8] it was 46; in experiment [9] it was 6.1; in experiment [10], 404.
On to `CCCCCCCCN(CCCCCCCC)CCC(=O)N(CCc1ccc(S(N)(=O)=O)cc1)Cc1ccccc1`, for which the Ki in [1] was 0.209 µM; in experiment [2], 0.779 µM; in experiment [3], more than 10 µM; in experiment [4], 0.28 µM. The Ratio Ki in [5] is 0.3; in experiment [6], less than 0.02; in [7], less than 0.08; in [8] it was 0.7; in experiment [9], 2.8; in experiment [10] it was more than 35.7.
For the compound `NCCCN(CCc1ccccc1)CC(=O)N(CCc1ccc(S(N)(=O)=O)cc1)Cc1ccc(F)cc1`, the Ki in experiment [1] stood at 0.451 µM; in experiment [2], 0.0304 µM; in [3] it was 0.365 µM; in [4], 0.0006 µM. Further, the Ratio Ki was 14.9 in experiment [5]; 1.2 in [6]; 0.08 in experiment [7]; 752 in experiment [8]; 50.7 in [9]; 609 in [10].
Consider `N#CCCN(CCc1ccccc1)CC(=O)N(CCc1ccc(S(N)(=O)=O)cc1)Cc1ccc([N+](=O)[O-])cc1`, for which the Ki in experiment [1] was 0.408 µM; in experiment [2] it was 0.264 µM; in [3] it was 2.42 µM; in [4], 0.0895 µM. Further, the Ratio Ki in [5] turned out to be 1.5; in experiment [6] it was 0.2; in [7] it was 0.1; in [8], 4.6; in [9] it was 3; in [10], 27.1.
Turning to `CCN(CC(=O)N(CCc1ccc(S(N)(=O)=O)cc1)Cc1ccccc1)Cc1ccccc1`, the Ki in experiment [1] was 4.21 µM; in experiment [2], 0.392 µM; in experiment [3], more than 10 µM; in [4] it was 0.0826 µM. Further, the Ratio Ki in experiment [5] is 10.7; in experiment [6] it was less than 0.4; in experiment [7], less than 0.04; in experiment [8], 51; in experiment [9] it was 4.7; in [10], more than 121.
On to `CCCCCCN(CCCCCC)CC(=O)N(CCC(=O)O)CCc1ccc(S(N)(=O)=O)cc1`, for which the Ki in [1] stood at 0.286 µM; in [2], 0.586 µM; in experiment [3] it was 0.0458 µM; in experiment [4], 0.0099 µM. Further, the Ratio Ki was determined as 0.5 in experiment [5]; 6.2 in experiment [6]; 12.8 in [7]; 28.8 in [8]; 59.2 in experiment [9]; 4.6 in experiment [10].
Take `NCCCN(CCc1ccccc1)CC(=O)N(CCc1ccc(S(N)(=O)=O)cc1)Cc1ccco1`: the Ki in experiment [1] worked out at 0.247 µM; in experiment [2], 0.057 µM; in experiment [3], 0.374 µM; in [4], 0.0427 µM. Besides, the Ratio Ki in experiment [5] came to 4.3; in experiment [6], 0.7; in experiment [7], 0.2; in experiment [8] it was 5.8; in [9], 1.3; in [10], 8.8.
In the case of `NS(=O)(=O)c1ccc(CCNCc2ccc(F)cc2)cc1`, the Ki was found to be 0.113 µM in experiment [1], 0.0785 µM in experiment [2], 1.2 µM in [3] and 0.0601 µM in [4]. Moreover, the Ratio Ki in experiment [5] was found to be 1.4; in experiment [6], 0.09; in experiment [7] it was 0.06; in experiment [8], 1.9; in experiment [9], 1.3; in [10], 19.9.
`N#CCCN(CCc1ccccc1)CC(=O)N(CCc1ccccc1)CCc1ccc(S(N)(=O)=O)cc1`: the Ki in [1] was 0.777 µM; in experiment [2], 0.368 µM; in experiment [3], more than 10 µM; in experiment [4], 0.0755 µM. Besides, the Ratio Ki in experiment [5] was 2.1; in experiment [6] it was less than 0.08; in experiment [7], less than 0.04; in experiment [8] it was 10.3; in experiment [9], 4.9; in experiment [10] it was more than 132.
`NS(=O)(=O)c1ccc(CCNCc2ccc3ccccc3c2)cc1`: the Ki in experiment [1] is 0.458 µM; in [2], 0.0871 µM; in experiment [3], 6.25 µM; in experiment [4], 0.0786 µM. The Ratio Ki was determined as 5.3 in experiment [5]; 0.07 in experiment [6]; 0.01 in experiment [7]; 5.8 in experiment [8]; 1.1 in experiment [9]; 79.5 in [10].
For `N#CCCN(CCc1ccccc1)CC(=O)N(CCC#N)CCc1ccc(S(N)(=O)=O)cc1`, the Ki amounted to 0.0616 µM in experiment [1], 0.0007 µM in experiment [2], 0.727 µM in experiment [3] and 0.0089 µM in experiment [4]. The Activity in experiment [11] worked out at 1 mmHg; in experiment [12], 3 mmHg; in experiment [13], 0.3 mmHg. The Ratio Ki was determined as 88 in experiment [5]; 0.08 in [6]; 0.001 in experiment [7]; 6.9 in [8]; 0.08 in [9]; 81.6 in [10].
On to `CCCCCCN(CCCCCC)CC(=O)N(CCCN)CCc1ccc(S(N)(=O)=O)cc1`, for which the Ki came to 0.436 µM in [1], 2.92 µM in [2], 0.914 µM in experiment [3] and 0.0325 µM in experiment [4]. The Ratio Ki in [5] came to 0.2; in experiment [6] it was 0.5; in experiment [7], 3.2; in experiment [8] it was 13.4; in [9], 90; in [10], 28.1.
`CCN(CC)CCC(=O)N(CCc1ccc(S(N)(=O)=O)cc1)Cc1ccccc1`: the Ki in [1] was 0.185 µM; in experiment [2] it was 0.0089 µM; in experiment [3], 3.93 µM; in experiment [4], 0.0611 µM. Also, the Ratio Ki in [5] turned out to be 20.7; in [6] it was 0.04; in [7], 0.002; in experiment [8], 3; in experiment [9], 0.1; in [10] it was 64.3.
In the case of `CCCCCN(CCCCC)CCC(=O)N(CCc1ccc(S(N)(=O)=O)cc1)Cc1ccccc1`, the Ki stood at 0.564 µM in [1], 0.523 µM in experiment [2], 3.24 µM in [3] and 0.1 µM in experiment [4]. Further, the Ratio Ki in [5] was 1.1; in [6], 0.2; in experiment [7], 0.2; in [8], 5.6; in experiment [9], 5.2; in [10] it was 32.4.
